Measurements reported in PubChem BioAssay.
Unmarked numbers belong to inactive results. Inconclusive results are not listed. Calls of active or inactive are those of the source.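 Rule for the calls, unless noted: active = growth inhibition above 25% in both replicates, a cutoff set 3 SD above the mean; inconclusive = above 25% in only one replicate; inactive = the rest.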

Experiments:
[1] = OD615 S. cerevisiae growth inhibition, permissive medium, pilot counter-assay, permissive growth control for S. cerevisiae lifespan shortening project (AID 705); details: OD615, 24 h, at 10 µM, stronger effect = higher value
How it was run: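 Test system: Saccharomyces cerevisiae strain carrying genetically modified DeaD replicative-lifespan system; buffer or medium: SC raffinose/galactose permissive medium; dosing: one dose 10 µM, DMSO 0.25% final; times: 24 h exposure, 30 °C; measured by: OD at 615 nm; read-out basis: growth inhibition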

[2] = Restrictive medium S. cerevisiae growth inhibition, OD615, pilot screen of yeast lifespan reduction project, restrictive growth control (AID 706;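 active = growth inhibition above a set limit, 3 SD over mean compound inhibition, in both replicates, cut at about 43% in these data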;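 note: modified DeaD lifespan yeast strain shifted to restrictive glucose medium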); details: OD615, 48 h, at 10 µM, stronger effect = higher value
How it was run: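 material = engineered S. cerevisiae DeaD strain | buffer or medium = glucose-based CSMM-D restrictive medium | dosing = one concentration, 10 µM final, 0.25% DMSO | schedule = 4 h pre-growth plus 48 h compound exposure, 30 °C | detection = OD615 absorbance reading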

[3] = viability gain of MRP-1-high H69AR cells under doxorubicin, pilot screen, MRP-1 activator project, CellTiter-Glo, duplicate (AID 807;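 active = viability increase at or above a cutoff of the median across tested compounds plus 3 SD, cut at about 8.5% in these data, passing the limit was not always enough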;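 note: compound pretreatment 18-22 h then 72 h combined with doxorubicin; 0% = doxorubicin alone and 100% = vehicle without doxorubicin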); details: H69AR viability with doxorubicin, CellTiter-Glo luminescence; at 10 µM; stronger effect = higher value
[4] = growth suppression of beta-catenin knockout HCT116, pilot screen, human colon tumor cells (AID 823;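 active = cell viability at or below a set limit in both duplicate runs, the limit being the all-compound median minus 4 SD, cut at about 23% in these data, passing the limit was not always enough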;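 note: 0% = wells killed by 20 µM Hyamine and 100% = untreated DMSO cell wells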); details: CellTiter-Glo, 60 h, at 10 µM, stronger effect = lower value
[5] = growth suppression of PTEN-deleted HCT116, pilot screen, cell-based, HCT116 clonal line, CellTiter-Glo (AID 824;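 active = viability at or below 27.92% in each of two runs, the all-compound median minus 4 SD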;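 note: 0% = 20 µM Hyamine control and 100% = vehicle cell control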); details: 60 h, at 10 µM, stronger effect = lower value
[6] = inhibitors of the yeast RAM network, pilot screen, dse1pr::URA3 reporter, 5-FOA selection (AID 869;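 active = inhibition over a set limit, the all-compound mean plus 3 SD, in both replicate runs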;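 note: 0% = DMSO wells with no growth and 100% = 10 µM 1-NA-PP1 with full growth; RAM network block rescues cells from 5-FOA so hits raise OD615 growth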); details: S. cerevisiae dse1pr::URA3 5-FOA growth, OD615, 2 d; at 10 µM; stronger effect = higher value; strain carries analog-sensitive mutant Cbk1 kinase
[7] = RAM signaling pathway blockade in yeast – S. cerevisiae, Pdr1DBD-CYC8 efflux-inhibited sensitized strain, primary screen (AID 1298;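 active = RAM network inhibition above 8.4% in each of two replicates, 3 SD over the compound average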;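 note: 0% = DMSO untreated cells without growth and 100% = 10 µM 1-NA-PP1 full growth; higher means more yeast growth rescued from 5-FOA killing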); details: S. cerevisiae cbk1-as DSE1-URA3 strain, 5-FOA growth OD615, 2 d; at 50 µM; stronger effect = higher value

| Compound | growth inhibition [1] | growth inhibition [2] | viability increase [3] | viability [4] | viability [5] | inhibition [6] | RAM network inhibition [7] |
| --- | --- | --- | --- | --- | --- | --- | --- |
| Cc1ccc(C)c(Cn2c(CN(C)Cc3ccccc3)nc3c2c(=O)n(C)c(=O)n3C)c1 | -0.27% | -21.5% | -6.57% | 71.7% | 61.5% | 2.2% | 2.51% |
| CCOC(=O)C1CCN(S(=O)(=O)c2cc(Br)cc3c2N(C(C)=O)C(C)C3)CC1 (centres undefined) | -11.1% | -29% | 0.29% | 93.4% | 93.2% | 1.19% | 11.2% |
| O=P(O)(CCc1ccccn1)CN1CCOCC1 | -17.5% | -15.6% | 1.31% | 92.6% | 92.5% | 2.73% | 1.09% |
| CCOCCn1c(SCC(=O)OCc2ccccc2)nc2c1c(=O)[nH]c(=O)n2C | -13.7% | -14.2% | -0.57% | 104% | 101% | 0.495% | 3.42% |
| CC(=O)N1CCc2cc(C(=O)CN3CCCN(Cc4ccc(F)cc4)C3)ccc21 | 4.55% | 9.21% | -1.12% | 102% | 95.8% | 1.48% | 2.92% |
| CCN1C(=O)c2cccc3c(N)ccc1c23 | -0.755% | -11% | -5.55% | 74.2% | 68.3% | 0% | 1.92% |
| Cc1nn(-c2ccccc2)c(Cl)c1C(=O)Nc1c(C)n(C)n(-c2ccccc2)c1=O | -9% | -23% | -0.99% | 102% | 94.3% | 0.935% | 3.15% |
| COc1ccc(C2CC(c3cccc(Cl)c3)n3nc(N)nc3N2)cc1 (centres undefined) | -3.22% | -3.25% | -0.53% | 99.8% | 89.9% | 1.37% | 2.3% |
| Cc1ccn2cc(-c3ccc(S(=O)(=O)N4CCOCC4)cc3)nc2c1 | -2.96% | 6.53% | 2.12% | 106% | 102% | 1.6% | 1.79% |
| COc1cccc(-n2c(=O)[nH]cc(C(=O)Nc3ccc4c(c3)OCCO4)c2=O)c1 | -8.56% | -1.22% | -1.26% | 105% | 101% | 3.17% | 5.22% |
| O=C(Nc1c(C(=O)O)oc2ccc(Br)cc12)c1ccccc1 | -34% | 2.99% | -3.96% | 101% | 99.5% | 2.95% | -2.35% |
| Cc1ccc(C)c(NC(=O)C2CC=CCC2C(=O)O)c1 (centres undefined) | 3.24% | 5.03% | -0.5% | 101% | 104% | 1.96% | 4.68% |
| Cn1cccc1Cc1nnc(SCC(=O)Nc2nccs2)n1CCc1ccccc1 | 19.9% | 62.6% (active) | -2.32% | 103% | 85.8% | 1.12% | 2.48% |
| CC(C)N(C(=O)CSc1nc2c([nH]1)c(=O)n(C)c(=O)n2C)c1ccccc1 | -4.33% | -12.7% | 1.94% | 106% | 102% | 1.22% | 6.3% |
| CCn1cc(C(=O)N2CCn3c(nc4ccccc43)C2)c(=O)c2ccc(C)nc21 | -10.2% | -4.84% | -2.81% | 104% | 94.3% | 2.08% | 0.07% |
| COc1ccc2c(c1)OC1(C)CC2C(C(=O)c2ccccc2OC)C(=O)N1 (centres undefined) | -18.1% | -9.23% | -4.56% | 80.4% | 67% | -0.025% | 1.48% |

| Compound | growth inhibition [1] | growth inhibition [2] | viability increase [3] | viability [4] | viability [5] | inhibition [6] | RAM network inhibition [7] |
| --- | --- | --- | --- | --- | --- | --- | --- |
| Cn1c(=O)c2cc(NCc3ccccc3)nnc2n(C)c1=O | -12.8% | -9.73% | -2.1% | 67.5% | 58.8% | 0.38% | -0.94% |
| CCCn1nc2ccccc2c1P(=N)(N1CCOCC1)N1CCOCC1 | -7.87% | -23.5% | -2% | 96% | 96.8% | 2.04% | 1.45% |
| COc1cc(Cl)c(S(=O)(=O)n2cnc(C)c2)cc1Cl | 2.76% | 0.12% | 0.28% | 101% | 104% | 1.33% | 2.3% |
| COc1cc(C2C(C(=O)c3ccco3)=C(O)C(=O)N2Cc2cccnc2)cc(OC)c1OC (centres undefined) | 2.67% | -4.03% | -3.86% | 102% | 96.8% | 1.64% | 4.97% |
| Cc1cc(C)cc(OCCCCCNCCO)c1 | -8.19% | -14.7% | -3.03% | 87.6% | 86.5% | 2.79% | 2.47% |
| [O-]/[N+](=C\c1ccc(OC(F)F)cc1)c1ccccc1 | -1.07% | 2.88% | -5.13% | 88.1% | 93.7% | 1.19% | 1.08% |
| CCCNS(=O)(=O)c1cccc2cccnc12 | -6.87% | 6.17% | -1.58% | 101% | 96.5% | 1.89% | 0.72% |
| NC(=O)C1CCN(C(=O)c2cnn(-c3ccccc3)c2NC(=O)c2ccco2)CC1 | -2.77% | 1.08% | -4.39% | 99.7% | 98.8% | 1.67% | 5.39% |
| COc1ccc(Cl)cc1NC(=O)c1cnc2n(c1=O)CCS2 | -7.35% | 3.42% | -4.43% | 94.5% | 89.2% | 2.78% | 3.81% |
| CCOC(=O)C1CCN(S(=O)(=O)c2ccc3c4c(cccc24)C(=O)N3)CC1 | -4.42% | -7.67% | -3.39% | 96.5% | 85.7% | 1.76% | 2.83% |
| CCOc1ccc(CCNc2cc(C)nc3ncnn23)cc1OCC | -1.77% | 4.5% | -2.06% | 90.3% | 94.1% | 1.71% | 1.15% |
| CC(=O)C1=C(C)NC(SCC(=O)c2ccc(C)cc2)=C(C#N)C1c1ccco1 (centres undefined) | -5.27% | 32.5% | -6.5% | 49.2% | 52.7% | 4.71% | 2.93% |
| CC(C)CCNC(=O)Cn1c(=O)oc2cc(S(=O)(=O)N3CCc4ccccc43)ccc21 | -6.32% | -5.12% | -5.87% | 71.8% | 62.5% | 1.15% | 1.07% |
| CC1CN(Cc2nc3c(c(=O)n(C)c(=O)n3C)n2Cc2cccc(Cl)c2)CC(C)O1 (centres undefined) | -4.24% | -9% | -2.03% | 100% | 90.8% | 0.74% | 2.81% |
| COc1ccccc1CNC(=O)COC(=O)c1ccc(NC(N)=O)cc1 | -12.7% | -13.7% | -0.98% | 96.5% | 97.9% | 0.56% | 5.2% |
| COc1cccc(C2c3c(oc4ccc(F)cc4c3=O)C(=O)N2CCCN2CCOCC2)c1 (centres undefined) | -9.58% | -6.59% | -1.59% | 105% | 105% | 1.25% | 4.33% |
